Series [1] can be described thus: Terminal half life in Sprague-Dawley rat at 10 mg/kg, po administered as single dose. As to conditions: in vivo. Type of series: ADME, organism-based.
Series [2] deals with 5-hydroxytryptamine receptor 1A (Homo sapiens) (UniProt P08908). The series is described as follows: Displacement of [3H]-8-OH-DPAT from recombinant human 5-HT1AR expressed in CHO cell membranes at 10 uM after 90 mins by scintillation counting method relative to control. (In general: In a radioligand displacement assay an active substance lowers the binding of a labelled ligand.)
Chain of 5-hydroxytryptamine receptor 1A (Homo sapiens) (P08908 whole entry): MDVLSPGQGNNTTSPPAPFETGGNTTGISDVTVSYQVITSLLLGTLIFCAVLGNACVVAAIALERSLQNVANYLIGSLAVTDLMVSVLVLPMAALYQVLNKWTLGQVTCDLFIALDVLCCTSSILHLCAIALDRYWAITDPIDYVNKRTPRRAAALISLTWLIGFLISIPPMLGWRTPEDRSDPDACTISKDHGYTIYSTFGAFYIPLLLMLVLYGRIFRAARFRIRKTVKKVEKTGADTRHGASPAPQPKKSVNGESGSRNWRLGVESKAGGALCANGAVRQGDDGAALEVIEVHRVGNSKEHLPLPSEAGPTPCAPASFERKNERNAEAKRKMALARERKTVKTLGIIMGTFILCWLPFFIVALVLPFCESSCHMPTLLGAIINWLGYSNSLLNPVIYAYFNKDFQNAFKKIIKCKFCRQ

Series [3] deals with D(2) dopamine receptor (Homo sapiens) (UniProt P14416). The series is described as follows: Displacement of [3H]-N-methylspiperone from recombinant human D2R expressed in fibroblast membranes at 10 uM after 90 mins by scintillation counting method relative to control. It is filed as cell membranes.
Chain of D(2) dopamine receptor (Homo sapiens) (P14416 whole entry): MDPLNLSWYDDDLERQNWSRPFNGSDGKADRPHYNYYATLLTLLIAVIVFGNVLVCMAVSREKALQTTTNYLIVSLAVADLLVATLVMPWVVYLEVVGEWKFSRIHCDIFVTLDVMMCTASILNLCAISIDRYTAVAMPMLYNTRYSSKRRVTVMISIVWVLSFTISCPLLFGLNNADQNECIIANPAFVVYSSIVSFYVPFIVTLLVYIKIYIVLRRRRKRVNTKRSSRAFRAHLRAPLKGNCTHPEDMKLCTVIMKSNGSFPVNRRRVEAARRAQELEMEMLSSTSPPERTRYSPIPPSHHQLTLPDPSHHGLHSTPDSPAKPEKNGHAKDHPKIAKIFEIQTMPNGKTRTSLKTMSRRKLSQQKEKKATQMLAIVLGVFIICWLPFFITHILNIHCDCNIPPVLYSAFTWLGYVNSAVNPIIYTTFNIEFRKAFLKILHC
For series [4], the target named is 5-hydroxytryptamine receptor 2A (Homo sapiens, UniProt P28223). As to the kind of experiment: Positive allosteric modulation of human 5-HT2AR expressed in CHO cells assessed as increase in 5-HT-induced intracellular calcium release at 0.000001 to 1 uM preincubated for 15 mins followed by 5-HT addition by calcium-4 dye based FLIPR assay. Type of series: cell-based. In a few lines: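 Human 5-HT2AR-CHO cells, same calcium assay: Calcium 4 dye with probenecid. Compound (1 pM, 1 nM, 1 μM) was given 15 min before a 5-HT concentration–response (10 pM–10 μM). Peak fluorescence was fit by 4-parameter regression.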
Chain of 5-hydroxytryptamine receptor 2A (P28223 whole entry): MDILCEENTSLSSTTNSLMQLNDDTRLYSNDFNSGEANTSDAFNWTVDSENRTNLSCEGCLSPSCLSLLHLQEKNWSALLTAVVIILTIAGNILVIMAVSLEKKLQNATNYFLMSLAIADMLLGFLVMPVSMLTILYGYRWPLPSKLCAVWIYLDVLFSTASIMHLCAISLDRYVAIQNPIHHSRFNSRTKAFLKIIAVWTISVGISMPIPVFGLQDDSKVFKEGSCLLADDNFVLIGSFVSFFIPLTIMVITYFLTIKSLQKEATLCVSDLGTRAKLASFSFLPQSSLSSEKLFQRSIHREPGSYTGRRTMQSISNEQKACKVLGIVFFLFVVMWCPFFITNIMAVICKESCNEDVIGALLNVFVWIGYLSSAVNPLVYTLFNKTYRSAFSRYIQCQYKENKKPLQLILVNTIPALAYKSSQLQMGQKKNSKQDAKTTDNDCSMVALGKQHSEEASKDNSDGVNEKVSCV
(Calcium assays in cells follow changes in intracellular calcium, usually with a dye or a luminescent sensor.)

Series [5] deals with D(1A) dopamine receptor (Homo sapiens) (UniProt P21728). As to the kind of experiment: Displacement of [3H]-SCH23390 from recombinant human D1R expressed in HEKT cell membranes at 10 uM after 90 mins by scintillation counting method relative to control.
Chain of D(1A) dopamine receptor (Homo sapiens) (P21728 whole entry): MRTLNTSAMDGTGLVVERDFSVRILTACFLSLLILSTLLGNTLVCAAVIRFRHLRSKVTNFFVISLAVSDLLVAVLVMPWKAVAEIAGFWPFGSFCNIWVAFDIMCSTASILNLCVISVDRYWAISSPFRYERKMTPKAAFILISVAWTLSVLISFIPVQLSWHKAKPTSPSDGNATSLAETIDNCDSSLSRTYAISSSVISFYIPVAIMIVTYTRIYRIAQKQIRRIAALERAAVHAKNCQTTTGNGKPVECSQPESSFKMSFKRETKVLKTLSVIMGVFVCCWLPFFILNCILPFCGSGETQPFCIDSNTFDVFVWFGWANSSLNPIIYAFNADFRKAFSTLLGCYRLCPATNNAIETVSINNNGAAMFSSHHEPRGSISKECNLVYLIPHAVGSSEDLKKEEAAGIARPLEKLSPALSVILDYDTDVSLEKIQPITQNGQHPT
In series [6] the target is D(3) dopamine receptor (Homo sapiens) (UniProt P35462). The series is described as follows: Displacement of [3H]-N-methylspiperone from recombinant human D3R expressed in HEK cell membranes at 10 uM after 90 mins by scintillation counting method relative to control. In a few lines:
(§1)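 Single-concentration screen at 10 μM test compound, each target labelled with the radioligand given in the line. The read-out is mean % inhibition of specific radioligand binding (n = 4). Targets above 50% inhibition went on to full competition isotherms, and Ki came from best-fit IC50 by the Cheng–Prusoff equation.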

The target of series [7] is T1, 5-hydroxytryptamine receptor 2C (Homo sapiens) (UniProt P28335).
T1 sequence (whole entry): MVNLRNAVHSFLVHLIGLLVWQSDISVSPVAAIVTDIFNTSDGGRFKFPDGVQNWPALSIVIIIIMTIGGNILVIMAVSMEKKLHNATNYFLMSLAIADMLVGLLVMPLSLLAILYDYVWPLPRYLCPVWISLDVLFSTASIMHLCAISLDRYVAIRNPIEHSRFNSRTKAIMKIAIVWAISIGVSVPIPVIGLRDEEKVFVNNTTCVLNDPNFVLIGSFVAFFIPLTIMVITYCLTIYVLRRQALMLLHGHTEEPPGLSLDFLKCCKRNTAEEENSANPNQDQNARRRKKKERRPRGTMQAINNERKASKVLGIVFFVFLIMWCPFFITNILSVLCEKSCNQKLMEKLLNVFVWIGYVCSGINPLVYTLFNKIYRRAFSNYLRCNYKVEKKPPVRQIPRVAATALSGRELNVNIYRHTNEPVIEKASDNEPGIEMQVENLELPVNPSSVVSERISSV
The series is described as follows: Positive allosteric modulation of human 5-HT2CR expressed in CHO cells assessed as 5-HT-induced intracellular calcium release at 1 nM preincubated for 15 mins followed by 5-HT addition by calcium-4 dye based FLIPR assay (reference value: 100%). Type of series: functional, cell-based. Put shortly:
(§2)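 CHO cells stably expressing human unedited INI 5-HT2CR were plated, serum-starved 3 h, then loaded with Calcium 4 dye plus 2.5 mM probenecid (60 min 37 °C, then 15 min RT). Compound (1 nM) was added; the read after this addition gave intrinsic agonism. 5-HT (10 pM–10 μM) followed 15 min later. FLIPR-TETRA: 10 s baseline, 1 s reads for 120 s after compound and 360 s after 5-HT. Emax came from 4-parameter fits, ≥3 biological replicates in triplicate.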

The nature of series [8]: Tmax in Sprague-Dawley rat at 10 mg/kg, po administered as single dose. It is filed as ADME, organism-based. The conditions noted are these: in vivo.
Series [9] concerns Rattus norvegicus. The series is described as follows: Increase in WAY163909-induced suppression of spontaneous locomotor activity in Sprague-Dawley rat assessed as reduction in total ambulation at 5 mg/kg, ip administered as single dose measured for 30 mins. Type of series: functional, organism-based. In a few lines: (§3)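 Rats (n = 9–10/group) received SB242084 (1 mg/kg ip) or vehicle (8% 2-hydroxypropyl-β-cyclodextrin) 15 min before ip WAY163909 (1 mg/kg) plus compound (5 mg/kg). They were placed in monitors immediately; ambulations and vertical activity were totalled over 30 min. Analysis: ANOVA with Bonferroni comparisons.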

For series [10], the target named is Sodium-dependent serotonin transporter (Homo sapiens) (UniProt P31645). The series is described as follows: Displacement of [3H]-citalopram from recombinant human SERT expressed in HEK cell membranes at 10 uM after 90 mins by scintillation counting method relative to control.
Chain of Sodium-dependent serotonin transporter (Homo sapiens) (P31645 whole entry, looked up): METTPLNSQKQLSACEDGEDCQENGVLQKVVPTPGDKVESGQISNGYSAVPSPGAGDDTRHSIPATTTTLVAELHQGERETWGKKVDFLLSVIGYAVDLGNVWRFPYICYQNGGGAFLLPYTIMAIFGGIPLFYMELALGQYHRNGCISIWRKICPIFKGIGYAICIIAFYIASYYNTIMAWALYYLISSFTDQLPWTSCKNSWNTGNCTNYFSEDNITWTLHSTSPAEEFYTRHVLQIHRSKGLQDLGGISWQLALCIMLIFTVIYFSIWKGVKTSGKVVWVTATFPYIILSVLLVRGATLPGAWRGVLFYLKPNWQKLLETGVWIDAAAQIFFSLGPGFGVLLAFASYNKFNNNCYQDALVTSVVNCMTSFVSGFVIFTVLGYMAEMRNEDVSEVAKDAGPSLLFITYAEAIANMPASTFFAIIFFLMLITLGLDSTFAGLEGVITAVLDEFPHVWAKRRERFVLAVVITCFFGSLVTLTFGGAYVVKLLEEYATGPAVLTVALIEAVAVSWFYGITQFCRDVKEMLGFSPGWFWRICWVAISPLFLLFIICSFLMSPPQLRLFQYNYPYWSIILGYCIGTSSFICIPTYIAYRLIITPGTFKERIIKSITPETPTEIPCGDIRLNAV
In series [11] the target is D(1B) dopamine receptor (Homo sapiens) (UniProt P21918). The series is described as follows: Displacement of [3H]-SCH23390 from recombinant human D5R expressed in HEKT cell membranes at 10 uM after 90 mins by scintillation counting method relative to control.
Chain of D(1B) dopamine receptor (Homo sapiens) (P21918 whole entry): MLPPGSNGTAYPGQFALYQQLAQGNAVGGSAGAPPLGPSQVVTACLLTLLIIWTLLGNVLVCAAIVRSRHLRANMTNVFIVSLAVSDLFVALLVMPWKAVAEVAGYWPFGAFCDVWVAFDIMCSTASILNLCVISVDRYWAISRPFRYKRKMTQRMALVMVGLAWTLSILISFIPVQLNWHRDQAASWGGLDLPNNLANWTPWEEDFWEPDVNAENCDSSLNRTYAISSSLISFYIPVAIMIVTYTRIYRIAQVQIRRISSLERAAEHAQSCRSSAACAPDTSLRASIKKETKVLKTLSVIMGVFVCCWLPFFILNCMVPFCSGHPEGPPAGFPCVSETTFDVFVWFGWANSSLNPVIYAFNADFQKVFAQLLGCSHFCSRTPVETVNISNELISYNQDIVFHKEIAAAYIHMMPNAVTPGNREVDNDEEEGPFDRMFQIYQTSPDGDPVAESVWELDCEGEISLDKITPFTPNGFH
In series [12] the target is 5-hydroxytryptamine receptor 1D (Homo sapiens) (UniProt P28221). As to the kind of experiment: Displacement of [3H]-GR125743 from recombinant human 5-HT1DR expressed in HEKT cell membranes at 10 uM after 90 mins by scintillation counting method relative to control.
Chain of 5-hydroxytryptamine receptor 1D (Homo sapiens) (P28221 whole entry): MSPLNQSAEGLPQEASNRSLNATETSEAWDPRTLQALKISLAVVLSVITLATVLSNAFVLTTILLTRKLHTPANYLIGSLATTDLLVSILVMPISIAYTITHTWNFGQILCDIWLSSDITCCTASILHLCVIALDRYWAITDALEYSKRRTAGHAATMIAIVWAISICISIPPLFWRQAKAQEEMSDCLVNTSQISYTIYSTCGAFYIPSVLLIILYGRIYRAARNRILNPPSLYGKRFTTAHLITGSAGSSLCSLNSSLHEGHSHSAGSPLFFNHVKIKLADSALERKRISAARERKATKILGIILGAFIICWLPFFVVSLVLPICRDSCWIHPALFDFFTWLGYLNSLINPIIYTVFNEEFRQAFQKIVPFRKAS
Series [13] has as its system Rattus norvegicus. As to the kind of experiment: Increase in WAY163909-induced suppression of spontaneous locomotor activity in Sprague-Dawley rat assessed as reduction in total vertical activity at 5 mg/kg, ip administered as single dose measured for 30 mins. Type of series: functional, organism-based. Put shortly: as §3
The test system of series [14] is Rattus norvegicus. As to the kind of experiment: Drug discrimination in WAY163909-trained Sprague-Dawley rat assessed as increase in WAY163909-appropriate lever responding at 0.5 mg/kg, ip co-treated with WAY163909 15 mins prior to test relative to control. Type of series: functional. Put shortly: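 Water-restricted male Sprague–Dawley rats were trained to discriminate WAY163909 (0.75 mg/kg ip, 15 min pretreatment) from saline under FR20, to a criterion of ≥80% correct for 10 sessions. Test doses were given ip 15 min before test: compound alone (0.125–1.0 mg/kg) or compound 0.5 mg/kg plus WAY163909 0.5 mg/kg. Read-out was % drug-lever responding; only rats completing FR20 within 15 min were counted.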

The nature of series [15]: AUC (0 to infinity) in Sprague-Dawley rat at 10 mg/kg, po administered as single dose. It is filed as ADME, organism-based. Details: dose 10 mg/kg, time infinity, route oral. The conditions noted are these: in vivo.
Series [16] addresses T1, 5-hydroxytryptamine receptor 2C (Homo sapiens). As to the kind of experiment: Displacement of [3H]-mesulergine from recombinant human 5-HT2CR expressed in Flp-IN HEK cell membranes at 10 uM after 90 mins by scintillation counting method relative to control. In a few lines:
as §1

Series [17] shares this target. The series is described as follows: Intrinsic agonist activity at human 5-HT2CR expressed in CHO cells assessed as induction of intracellular calcium release at 1 nM incubated for 15 mins measured every 1 sec for 120 secs by calcium-4 dye based FLIPR assay. It is filed as functional, cell-based. In a few lines: as §2

Active and inactive are the calls of the source.

Chain of D(3) dopamine receptor (Homo sapiens) (P35462 whole entry): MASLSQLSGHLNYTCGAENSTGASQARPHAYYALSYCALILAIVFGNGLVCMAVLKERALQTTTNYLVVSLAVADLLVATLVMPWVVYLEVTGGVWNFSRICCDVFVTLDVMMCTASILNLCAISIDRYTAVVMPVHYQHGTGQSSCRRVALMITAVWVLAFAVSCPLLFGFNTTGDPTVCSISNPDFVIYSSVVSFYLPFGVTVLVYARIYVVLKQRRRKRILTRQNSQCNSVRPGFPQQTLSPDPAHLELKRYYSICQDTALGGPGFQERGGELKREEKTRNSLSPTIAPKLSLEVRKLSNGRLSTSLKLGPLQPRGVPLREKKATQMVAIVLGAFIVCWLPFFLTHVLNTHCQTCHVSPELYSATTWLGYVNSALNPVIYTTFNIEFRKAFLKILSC

What is called inhibition is the share of the control response that was lost under treatment. By Emax is commonly meant the greatest response seen or fitted, relative to the assay's reference. In general, Tmax refers to the time from dosing to the highest level. As a reminder, the AUC is concentration integrated over time. A high value points to more exposure. `CCCCCCCCCCC[C@@H]1CCN[C@H](C(=O)NCC(O)CO)C1` (relative stereo): the “beta t1/2” value in series [1] was 5.82 h. The inhibition turned out to be 25.7% in series [2]; 28.8% in [3]; 29.3% in series [5]; 71.4% in series [6]; 24.8% in [10]; 32.5% in [11]. The inhibition in series [12] turned out to be 5.5%; in [16], 9.8%. The results for the Activity entry in series [4] and in [14] were “Not Active” and 95%, respectively. The Emax in [7] came to 123%. Besides, in series [8], the time of peak concentration (Tmax) came to 3.3 h. Besides, the result in series [9] and in series [13] was Active. In addition, in [15], the exposure (AUC) is 737 ng·h/mL. Also, in [17], the result was inactive.

For the origin of these results see ChEMBL document CHEMBL4308830, “Design, Synthesis, and Characterization of 4-Undecylpiperidine-2-carboxamides as Positive Allosteric Modulators of the Serotonin (5-HT) 5-HT2C Receptor” (J Med Chem, 2018).
